Measurements: PubChem BioAssay AID602434 (Sanford-Burnham Center for Chemical Genomics, 2012)

The compounds below were run against CHO-CHOP luciferase reporter, UPR activation, luminescence (assay: activators of CHOP-driven apoptotic UPR arm, SAR follow-up, CHO-CHOP cells, luciferase luminescence, set 3 (AID 602434)).
Procedure, shortened: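 system = CHO cell line stably carrying CHOP-driven luciferase reporter | incubation = 16-18 h seeding, 6 h treatment at 37 °C | technique = Steady-Glo luminescence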

EC50, active:
CC1CCN(S(=O)(=O)c2ccc(NC(=O)c3ccc([N+](=O)[O-])o3)cc2)CC1 761 nM
CC(C)(C)C1CCN(S(=O)(=O)c2ccc(NC(=O)c3ccc([N+](=O)[O-])o3)cc2)CC1 652 nM
O=C(Nc1ccc(S(=O)(=O)N2CCC(Cl)CC2)cc1)c1ccc([N+](=O)[O-])o1 785 nM
O=C(Nc1ccc(S(=O)(=O)N2CCCCC2)cc1)c1ccc([N+](=O)[O-])o1 741 nM
CC1(C)CCN(S(=O)(=O)c2ccc(NC(=O)c3ccc([N+](=O)[O-])o3)cc2)CC1 765 nM
O=C(Nc1ccc(S(=O)(=O)N2CCC(F)CC2)cc1)c1ccc([N+](=O)[O-])o1 435 nM
